Experimental data published in PMC3912990 (Current biology : CB, 2014).

Experiments:
Experiment in all cases: FLIPR intracellular Ca2+, agonist mode
Assay type in all cases: cell-based
κ-opioid receptor = κ-opioid receptor (Homo sapiens, UniProt P41145)
How it was run: (§1)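 Human opioid receptor cDNA in pcDNA3.1(−), stably expressed in HEK293T cells grown in DMEM with 10% FBS. Test compound was dissolved in DMSO, diluted in FLIPR buffer and added automatically within 4 sec. Intracellular Ca2+ was monitored over 4 min (excitation 488 nm, emission 520 nm), and data were recorded as fluorescence (arbitrary units) versus time.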

μ-opioid receptor = μ-opioid receptor (Homo sapiens, UniProt P35372); conditions: stable HEK293T line
How it was run: as §1

δ-opioid receptor = δ-opioid receptor (Homo sapiens, UniProt P41143)
How it was run: as §1

Chain of μ-opioid receptor (P35372 whole entry): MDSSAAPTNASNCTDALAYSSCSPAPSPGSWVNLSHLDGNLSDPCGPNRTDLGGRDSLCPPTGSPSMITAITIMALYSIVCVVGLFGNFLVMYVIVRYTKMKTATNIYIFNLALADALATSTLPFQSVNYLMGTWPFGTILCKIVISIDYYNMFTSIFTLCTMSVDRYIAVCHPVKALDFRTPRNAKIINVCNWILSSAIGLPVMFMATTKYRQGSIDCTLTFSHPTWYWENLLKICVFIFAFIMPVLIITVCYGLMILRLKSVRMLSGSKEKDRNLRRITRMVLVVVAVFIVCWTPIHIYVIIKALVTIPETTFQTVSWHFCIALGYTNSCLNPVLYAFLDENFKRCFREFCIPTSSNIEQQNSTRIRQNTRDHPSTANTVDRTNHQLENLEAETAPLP
Chain of δ-opioid receptor (P41143 whole entry): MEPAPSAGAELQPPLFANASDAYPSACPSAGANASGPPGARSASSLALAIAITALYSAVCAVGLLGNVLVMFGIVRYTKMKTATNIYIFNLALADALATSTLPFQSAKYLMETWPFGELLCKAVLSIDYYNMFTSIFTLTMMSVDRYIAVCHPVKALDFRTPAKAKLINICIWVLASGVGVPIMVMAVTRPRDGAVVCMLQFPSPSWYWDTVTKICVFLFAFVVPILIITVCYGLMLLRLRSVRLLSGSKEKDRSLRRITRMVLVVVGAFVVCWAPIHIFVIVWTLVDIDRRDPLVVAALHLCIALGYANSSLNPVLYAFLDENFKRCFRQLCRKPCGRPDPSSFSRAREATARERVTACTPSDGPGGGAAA
Chain of κ-opioid receptor (P41145 whole entry): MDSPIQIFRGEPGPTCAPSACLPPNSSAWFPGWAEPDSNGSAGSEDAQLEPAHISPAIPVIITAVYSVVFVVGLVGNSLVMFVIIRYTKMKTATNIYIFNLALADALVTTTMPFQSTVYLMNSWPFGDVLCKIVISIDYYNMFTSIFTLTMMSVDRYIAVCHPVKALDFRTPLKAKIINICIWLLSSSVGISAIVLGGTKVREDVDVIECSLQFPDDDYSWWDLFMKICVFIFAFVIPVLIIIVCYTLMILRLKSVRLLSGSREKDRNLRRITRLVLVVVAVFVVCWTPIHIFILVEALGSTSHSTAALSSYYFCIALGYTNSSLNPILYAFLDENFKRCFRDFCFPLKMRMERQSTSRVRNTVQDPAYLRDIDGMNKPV

## COc1cc2c(cc1O)CC[n+]1cc3c(OC)c(OC)ccc3c(C)c1-2 [DHCB]
κ-opioid receptor
  EC50: > 500 µM
μ-opioid receptor
  Opioid Agonist (EC50, μM) / μ: 100 (74~136) μM
δ-opioid receptor
  EC50: > 500 µM
